ChEMBL document CHEMBL1157911, “A prodrug approach towards the development of tricyclic-based FBPase inhibitors” (Bioorg Med Chem Lett, 2010)
Converted amounts (≈) assume the structure as drawn.

Key:
[1] = Inhibition of fructose-1,6-bisphosphatase in monkey hepatocytes assessed as glucose production; type: cell-based; conditions: Macaca mulatta, Hepatocyte
[2] = Solubility at pH 1.2; type: physicochemical; conditions: buffer
Procedure, shortened: (§1)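 Solubility measured in Japanese Pharmacopoeia test fluids: first fluid (JP1, pH 1.2, simulating gastric conditions) and second fluid (JP2, pH 6.8, simulating intestinal conditions).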

Cytochrome P450 3A4 = Cytochrome P450 3A4 (Homo sapiens, UniProt P08684); test: Inhibition of CYP3A4; type: ADME
[3] = Solubility at pH 6.8; type: physicochemical; conditions: buffer; procedure, shortened: as §1

Sequence of Cytochrome P450 3A4 (P08684 whole entry): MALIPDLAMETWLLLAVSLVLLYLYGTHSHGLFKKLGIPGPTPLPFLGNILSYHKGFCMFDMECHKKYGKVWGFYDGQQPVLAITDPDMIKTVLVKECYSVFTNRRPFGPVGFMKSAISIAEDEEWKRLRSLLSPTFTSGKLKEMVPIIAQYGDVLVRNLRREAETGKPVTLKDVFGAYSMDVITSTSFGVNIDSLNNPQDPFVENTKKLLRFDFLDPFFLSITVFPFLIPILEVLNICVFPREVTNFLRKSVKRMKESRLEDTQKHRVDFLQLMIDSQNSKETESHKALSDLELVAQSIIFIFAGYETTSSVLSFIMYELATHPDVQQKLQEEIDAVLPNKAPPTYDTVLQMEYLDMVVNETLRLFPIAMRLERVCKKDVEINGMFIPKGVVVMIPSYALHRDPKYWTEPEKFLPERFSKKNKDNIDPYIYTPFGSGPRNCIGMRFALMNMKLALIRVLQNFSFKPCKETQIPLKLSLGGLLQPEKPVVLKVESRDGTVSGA

Structure (SMILES)	solubility [2]	IC50 (Cytochrome P450 3A4)	solubility [3]	IC50 [1]
CCOC(=O)[C@H](C)NP(=O)(COc1cc(C)c(C)c2c1-c1ncsc1C2)N[C@@H](C)C(=O)OCC	27 µg/mL (≈ 53 µM)	0.58 µM	66 µg/mL (≈ 130 µM)	6.8 µM
Cc1cc(OC[P@@]2(=O)OCC[C@@H](c3cccc(Cl)c3)O2)c2c(c1C)Cc1scnc1-2	19 µg/mL (≈ 41.1 µM)	0.42 µM	< 0.5 µg/mL	15 µM
COc1cccc([C@@H]2CCO[P@@](=O)(COc3cc(C)c(C)c4c3-c3ncsc3C4)O2)c1 (racemic)	< 0.5 µg/mL	0.3 µM	< 0.5 µg/mL	> 100 µM
COc1cccc([C@@H]2CCO[P@](=O)(COc3cc(C)c(C)c4c3-c3ncsc3C4)O2)c1 (racemic)	17 µg/mL (≈ 37.2 µM)	0.27 µM	0.8 µg/mL (≈ 1.75 µM)	> 100 µM
Cc1cc(OC[P@]2(=O)OCC[C@@H](c3ccc(Cl)cc3)O2)c2c(c1C)Cc1scnc1-2 (racemic)	< 0.5 µg/mL	0.73 µM	< 0.5 µg/mL	> 100 µM
Cc1cc(OC[P@]2(=O)OCC[C@@H](c3cccc(Cl)c3)O2)c2c(c1C)Cc1scnc1-2	< 0.5 µg/mL	2.7 µM	< 0.5 µg/mL	> 100 µM
Cc1cc(OC[P@@]2(=O)OCC[C@@H](c3ccc(Cl)cc3)O2)c2c(c1C)Cc1scnc1-2 (racemic)	4.4 µg/mL (≈ 9.53 µM)	0.65 µM	< 0.5 µg/mL	66 µM

Now from value to molecule, other results behind:

solubility [2]	IC50 (Cytochrome P450 3A4)	solubility [3]	Structure (SMILES)	IC50 [1]
> 100 µg/mL	5.2 µM	81 µg/mL (≈ 183 µM)	Cc1ccncc1[C@@H]1CCO[P@](=O)(COc2cc(C)c(C)c3c2-c2ncsc2C3)O1 (racemic)	> 100 µM
88 µg/mL (≈ 205 µM)		51 µg/mL (≈ 119 µM)	Cc1cc(OC[P@@]2(=O)OCC[C@@H](c3ccncc3)O2)c2c(c1C)Cc1scnc1-2 (racemic)	41 µM
86 µg/mL (≈ 201 µM)	8.4 µM	73 µg/mL (≈ 170 µM)	Cc1cc(OC[P@@]2(=O)OCC[C@@H](c3ccccn3)O2)c2c(c1C)Cc1scnc1-2 (racemic)	22 µM
86 µg/mL (≈ 201 µM)	2.9 µM	84 µg/mL (≈ 196 µM)	Cc1cc(OC[P@@]2(=O)OCC[C@@H](c3cccnc3)O2)c2c(c1C)Cc1scnc1-2 (racemic)	8.8 µM
88 µg/mL (≈ 199 µM)	15 µM	84 µg/mL (≈ 190 µM)	Cc1cc(OC[P@@]2(=O)OCC[C@@H](c3cccnc3C)O2)c2c(c1C)Cc1scnc1-2	4 µM
87 µg/mL (≈ 197 µM)	5.8 µM	83 µg/mL (≈ 188 µM)	Cc1cc(OC[P@]2(=O)OCC[C@H](c3cccnc3C)O2)c2c(c1C)Cc1scnc1-2 (racemic)	11 µM
